Test results taken from ChEMBL document CHEMBL1122999 (J Med Chem, 1985).

Tests used:
[1] = organism: Rattus norvegicus; assay: Inhibition of GABA uptake from rat diencephalon-midbrain at 100 uM concentration; assay type: functional
[2] = organism: Rattus norvegicus; assay: Inhibition of GABA uptake from rat diencephalon-midbrain at 1 uM concentration; assay type: functional
Outline: (§1)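 P2 synaptosomal fraction prepared from rat brain in 0.32 M sucrose by 1000g and 16500g spins. About 150 µg protein preincubated 15 min at 37 °C with inhibitor in oxygenated Tris/NaCl buffer, pH 7.4, containing 2.7 mM CaCl2 and 10 µM aminooxyacetic acid. Uptake of 1 µM [3H]GABA run for 3 min, then filtered and counted. Accumulation at 0 °C subtracted. Screening at 10, 1 and 0.1 µM in quadruplicate on pooled diencephalon-midbrain tissue.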

[3] = organism: Rattus norvegicus; assay: (§2) Inhibition of Norepinephrine uptake from rat diencephalon-midbrain; assay type: functional
[4] = molecular target: T1, GABA-A receptor; anion channel (Rattus norvegicus) (UniProt O09028+P15431+P18506+P18508+P19969+P20236+P23574+P23576+P28471+P28473+P30191+P62813+P63079+P63138+Q91ZM7+Q9ES14); assay: Displacement of [3H]- muscimol from GABA-A receptor from rat cerebellum membrane at 100 uM; assay type: tissue-based
[5] = molecular target: 4-aminobutyrate aminotransferase, mitochondrial (Rattus norvegicus) (UniProt P50554); assay: Percent of enzyme inhibition by Gamma-amino-N-butyrate transaminase assay method; details: concentration not given here
Outline: (§3)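 Rat diencephalon-midbrain homogenate in Tris-HCl pH 8.0 with Triton X-100. Incubated with 2 mM α-ketoglutarate, 0.2 mM GABA and 20 µM pyridoxal phosphate, test agent at 1 mM final, 30 min at 37 °C. Blanks held at 4 °C. Glutamate formed read fluorometrically as NADH via glutamate dehydrogenase.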

[6] = molecular target: T2, Glutamate decarboxylase 1 (Rattus norvegicus) (UniProt P18088); assay: Percent of enzyme inhibition by Glutamate decarboxylase (GAD) assay method; details: concentration not given here
T2 sequence (whole entry): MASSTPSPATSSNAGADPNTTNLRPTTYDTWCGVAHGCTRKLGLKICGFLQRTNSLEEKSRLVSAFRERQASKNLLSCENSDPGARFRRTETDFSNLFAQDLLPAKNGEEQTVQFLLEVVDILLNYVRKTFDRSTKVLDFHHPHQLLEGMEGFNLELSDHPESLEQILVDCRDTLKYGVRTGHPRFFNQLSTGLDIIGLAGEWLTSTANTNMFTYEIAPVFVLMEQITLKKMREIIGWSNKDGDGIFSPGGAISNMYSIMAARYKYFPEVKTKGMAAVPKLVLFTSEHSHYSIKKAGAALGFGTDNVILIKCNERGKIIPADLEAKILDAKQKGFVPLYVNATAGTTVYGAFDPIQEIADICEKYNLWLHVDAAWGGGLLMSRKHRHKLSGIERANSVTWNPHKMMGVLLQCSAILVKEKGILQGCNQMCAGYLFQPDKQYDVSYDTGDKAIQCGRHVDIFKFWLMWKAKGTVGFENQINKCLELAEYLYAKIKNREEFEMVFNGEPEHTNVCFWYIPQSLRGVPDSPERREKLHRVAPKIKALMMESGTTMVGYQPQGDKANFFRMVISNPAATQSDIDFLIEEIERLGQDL
Outline: (§4)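 Homogenate of rat diencephalon-midbrain in phosphate buffer pH 6.5 with Triton X-100. Incubated with 5 mM l-glutamate, 10 µM pyridoxal phosphate and test agent at 1 mM final, 30 min at 37 °C. Stopped by boiling; boiled-enzyme blanks used. GABA formed quantified fluorometrically with GABAase and NADPH.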

[7] = organism: Rattus norvegicus; assay: (§5) Inhibition of GABA uptake from rat diencephalon-midbrain,; assay type: functional
[8] = organism: Rattus norvegicus; assay: Inhibition of GABA uptake from rat diencephalon-midbrain at 10 uM concentration; assay type: functional; outline: as §1
[9] = as §5; outline: as §1
[10] = molecular target: Norepinephrine transporter (Rattus norvegicus, UniProt Q9WTR4); assay: as §2
[11] = molecular target: GABA-A receptor; anion channel; assay: Displacement of [3H]- muscimol from GABA-A receptor from rat cerebellum membrane at 0.24-0.45 uM; assay type: tissue-based
[12] = molecular target: 4-aminobutyrate aminotransferase, mitochondrial (Rattus norvegicus) (UniProt P50554); assay: Percent inhibition of Gamma-amino-N-butyrate transaminase from rat was evaluated; details: concentration not given here; outline: as §3
[13] = Dissociation constant pKa (N) was evaluated; assay type: physicochemical
[14] = Distribution coefficient was evaluated; assay type: physicochemical; details: octanol/water
Outline: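 Distribution coefficient (log D) measured between 1-octanol and phosphate buffer, pH 7.4.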

[15] = molecular target: Adrenergic receptor alpha-1 (Rattus norvegicus) (UniProt P15823+P23944+P43140); assay: Percent inhibition of alpha-1 adrenergic receptor from rat cortical membrane using [3H]- WB-4101 as radioligand at 10 uM
Outline: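 Rat cortical membranes labelled with 0.22 nM [3H]WB4101 (KD 0.306 nM). Nonspecific binding defined with 100 µM norepinephrine.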

[16] = Dissociation constant pKa (CO2H) was evaluated; assay type: physicochemical
[17] = molecular target: Serotonin 1 (5-HT1) receptor (Rattus norvegicus) (UniProt P28564+P30940+P19327+P28565); assay: Percent inhibition of 5-hydroxytryptamine 1 receptor from rat cortex membrane using [3H]- serotonin as radioligand at 33 uM
[18] = molecular target: Muscarinic acetylcholine receptor (Rattus norvegicus) (UniProt P08482+P08483+P08485+P08911+P10980); assay: Percent inhibition of Muscarinic acetylcholine receptor from rat striatal membrane using [3H]- QNB as radioligand at 100 uM
Outline: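 Displacement on rat striatal membranes using 0.23 nM [3H]QNB (KD 0.20 nM). Nonspecific binding defined with 1 µM atropine.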

[19] = molecular target: T1, GABA-A receptor; anion channel (Rattus norvegicus); assay: Percent inhibition of [3H]- Diazepam binding to GABA-A Benzodiazepine receptor of rat frontal cortex membranes; assay type: cell membranes; details: Membrane, concentration not given here
Outline: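 Rat frontal cortex membranes with 1.5 nM [3H]diazepam (KD 9.7 nM). Nonspecific binding defined with 3 µM diazepam.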

[20] = molecular target: T2, Glutamate decarboxylase 1 (Rattus norvegicus); assay: Percent inhibition of Glutamate decarboxylase from rat was evaluated; details: concentration not given here; outline: as §4
[21] = molecular target: D(2) dopamine receptor (Rattus norvegicus) (UniProt P61169); assay: Percent inhibition of Dopamine receptor D2 from rat striatal membrane using [3H]- spiroperidol as radioligand at 50 uM
Outline: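 Rat striatal membranes with 0.22 nM [3H]spiroperidol (KD 0.287 nM). Nonspecific binding defined with 1 µM d-butaclamol.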

[22] = molecular target: T2, Glutamate decarboxylase 1 (Rattus norvegicus); assay: Percent of enzyme inhibition by Glutamate decarboxylase assay method; details: concentration not given here; outline: as §4
[23] = Dissociation constant pKa (CO2H) of the compound; assay type: physicochemical
[24] = Dissociation constant pKa (N) of the compound; assay type: physicochemical
[25] = molecular target: T1, GABA-A receptor; anion channel (Rattus norvegicus); details: Cerebellum, 0.003-0.006 uM
[26] = as §5; details: concentration not given here
Outline: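 Rat diencephalon-midbrain P2 synaptosomal fraction (0.32 M sucrose homogenate, differential centrifugation), pooled from three rats. Preincubated 15 min at 37 °C with inhibitor in oxygenated Tris/NaCl buffer pH 7.4 containing 2.7 mM CaCl2 and 10 µM aminooxyacetic acid. Then 3 min uptake of 1 µM [3H]GABA, filtration, scintillation counting, minus 0 °C uptake. Screened at 10, 1, 0.1 µM in quadruplicate.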

[27] = organism: Rattus norvegicus; assay: Inhibition of GABA uptake from rat diencephalon-midbrain; assay type: functional; outline: as §1

Sequence of Norepinephrine transporter (Q9WTR4 whole entry): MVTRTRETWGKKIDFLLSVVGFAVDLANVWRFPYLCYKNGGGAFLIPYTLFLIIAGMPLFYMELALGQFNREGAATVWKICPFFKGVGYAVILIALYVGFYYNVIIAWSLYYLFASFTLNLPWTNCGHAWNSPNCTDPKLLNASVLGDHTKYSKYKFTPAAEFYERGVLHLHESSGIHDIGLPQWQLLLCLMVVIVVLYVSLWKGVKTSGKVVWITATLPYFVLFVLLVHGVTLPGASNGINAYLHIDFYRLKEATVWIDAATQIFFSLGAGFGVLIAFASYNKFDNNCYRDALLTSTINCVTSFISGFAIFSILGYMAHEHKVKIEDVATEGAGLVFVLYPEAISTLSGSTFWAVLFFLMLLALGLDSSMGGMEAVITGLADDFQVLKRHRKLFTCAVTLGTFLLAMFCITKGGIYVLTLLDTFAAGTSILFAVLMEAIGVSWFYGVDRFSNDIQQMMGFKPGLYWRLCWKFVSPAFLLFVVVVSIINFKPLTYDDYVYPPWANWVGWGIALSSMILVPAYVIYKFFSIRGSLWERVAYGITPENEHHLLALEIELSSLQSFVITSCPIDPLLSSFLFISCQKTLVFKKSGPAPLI
Sequence of 4-aminobutyrate aminotransferase, mitochondrial (Rattus norvegicus) (P50554 28-500 limits assumed): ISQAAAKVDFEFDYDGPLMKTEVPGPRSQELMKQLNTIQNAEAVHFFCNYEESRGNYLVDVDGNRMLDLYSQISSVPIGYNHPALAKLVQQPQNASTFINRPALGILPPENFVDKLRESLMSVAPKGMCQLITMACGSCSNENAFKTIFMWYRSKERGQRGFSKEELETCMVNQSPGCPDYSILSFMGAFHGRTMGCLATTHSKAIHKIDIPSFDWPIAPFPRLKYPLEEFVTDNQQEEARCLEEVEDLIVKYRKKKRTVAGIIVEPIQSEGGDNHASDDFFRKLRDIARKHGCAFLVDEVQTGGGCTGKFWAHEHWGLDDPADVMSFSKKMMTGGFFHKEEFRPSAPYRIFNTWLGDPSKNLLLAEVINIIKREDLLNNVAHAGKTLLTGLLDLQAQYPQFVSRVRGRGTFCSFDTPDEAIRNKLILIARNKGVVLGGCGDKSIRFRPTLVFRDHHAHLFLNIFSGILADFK
Sequence of D(2) dopamine receptor (Rattus norvegicus) (P61169 whole entry): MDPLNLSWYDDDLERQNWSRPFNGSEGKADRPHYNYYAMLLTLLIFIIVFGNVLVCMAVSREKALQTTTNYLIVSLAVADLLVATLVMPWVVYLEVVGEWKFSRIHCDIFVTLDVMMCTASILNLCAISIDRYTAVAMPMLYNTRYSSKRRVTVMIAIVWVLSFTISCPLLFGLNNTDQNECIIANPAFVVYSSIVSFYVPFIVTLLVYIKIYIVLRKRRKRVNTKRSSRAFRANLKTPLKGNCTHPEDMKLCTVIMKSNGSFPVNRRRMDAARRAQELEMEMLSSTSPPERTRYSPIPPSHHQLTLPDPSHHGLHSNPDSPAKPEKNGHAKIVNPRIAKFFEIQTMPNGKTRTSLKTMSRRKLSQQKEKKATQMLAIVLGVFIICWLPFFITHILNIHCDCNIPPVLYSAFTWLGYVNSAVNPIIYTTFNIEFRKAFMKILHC

CCOC(=O)C1CCCN(CCC=C(c2ccccc2)c2ccccc2)C1 (configuration not stated)
Increase [1]: 17%

O=C(O)C1CCCN(CCCC=C(c2ccccc2)c2ccccc2)C1 (configuration not stated)
Inhibition [2]: 31%

CN(C)CCCN1c2ccccc2CCc2ccccc21 [IMIPRAMINE]
Inhibition [1]: 68% | IC50 [3]: 0.027 µM

O=C(O)C1=CCCNC1 [GUVACINE]
inhibition [4]: 27% | inhibition [5]: 7% | inhibition [6]: 0% | IC50 [7]: 4.92 µM

O=C(O)C1CCCN(CC=C(c2ccccc2)c2ccccc2)C1 (configuration not stated)
Inhibition [8]: 5%

O=C(O)C1CN(CCC=C(c2ccccc2)c2ccccc2)CCC1O (configuration not stated)
inhibition [4]: 48% | IC50 [9]: 0.26 µM | IC50 [10]: 33.6 µM

NC1CCCC(C(=O)O)C1 (configuration not stated)
IC50 [7]: 8.13 µM

O=C(O)[C@H]1CCCN(CCC=C(c2ccccc2)c2ccccc2)C1
IC50 [3]: 180 µM | IC50 [7]: 1.91 µM

O=C(O)CC1CCNC1 (configuration not stated)
IC50 [11]: 0.33 µM | IC50 [7]: 1.54 µM

O=C(O)[C@@H]1CCCN(CCC=C(c2ccccc2)c2ccccc2)C1
IC50 [3]: 123 µM | IC50 [7]: 0.11 µM

O=C(O)C1CCCN(CCCC(c2ccccc2)c2ccccc2)C1 (configuration not stated)
Inhibition [8]: 27%

O=C(O)C1CCCN(CCC=C(c2ccccc2)c2ccccc2)C1 (configuration not stated)
inhibition [12]: 12% | inhibition [4]: 8% | pKa [13]: 9.36 | logD [14]: 1.14 | inhibition [15]: 12% | pKa [16]: 3.32 | inhibition [17]: 16% | inhibition [18]: 12% | inhibition [19]: 21% | IC50 [3]: 117 µM | inhibition [20]: 7% | inhibition [21]: 22% | IC50 [7]: 0.2 µM

O=C(O)C1CCCNC1 (configuration not stated) [NIPECOTIC ACID]
inhibition [22]: 0% | inhibition [5]: 3% | pKa [23]: 3.45 | pKa [24]: 10.3 | IC50 [7]: 3.94 µM

NNC(=O)c1ccncc1
inhibition [22]: 42%

NCc1cc(O)no1
inhibition [25]: 0.004%

O=C(O)C1=CCCN(CCC=C(c2ccccc2)c2ccccc2)C1
inhibition [12]: 9% | inhibition [4]: 8% | inhibition [19]: 5% | IC50 [3]: 58.2 µM | inhibition [20]: 7% | IC50 [7]: 0.2 µM

O=C(O)C1CCCC(NCCC=C(c2ccccc2)c2ccccc2)C1 (configuration not stated)
IC50 [3]: 29.9 µM | Inhibition [8]: 54%

COC(=O)C1=CCCNC1
inhibition [26]: 4%

O=C(O)CC1CCN(CCC=C(c2ccccc2)c2ccccc2)C1 (configuration not stated)
inhibition [4]: 20% | IC50 [9]: 0.12 µM | IC50 [10]: 108 µM

O=C(O)[C@@H]1CCCNC1 [(R)-NIPECOTIC ACID]
IC50 [7]: 1.69 µM

NOCC(=O)O
inhibition [5]: 83%

O=C(O)CCCNCCC=C(c1ccccc1)c1ccccc1
inhibition [4]: 35% | IC50 [9]: 16.5 µM | IC50 [10]: 35.1 µM

O=C(O)[C@H]1CCCNC1 [(S)-NIPECOTIC ACID]
IC50 [27]: 9.88 µM

O=C(O)C1CNCCC1O (configuration not stated)
inhibition [4]: 10% | Inhibition [3]: 7% | IC50 [7]: 4.56 µM

CCOC(=O)C1CCCNC1 (configuration not stated)
Inhibition [1]: 52%
